# Active and inactive are the calls of the source. No cut-off for these calls is given here.
# Columns and labels:
# [1] = tested on: A549; test: Cellular protein labelling in human A549 cells transfected with PARK7 siRNA assessed as unspecific 55-75 kDa band formation at 5 uM incubated for 4 hrs by SDS-PAGE based fluorescence scanning immunoblotting analysis; type: functional, cell-based
# How it was run: (§1)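 HEK293T or A549 cells reverse-transfected with pooled PARK7 siRNA (Dharmafect 1), grown 48 h, then given probe at 5 μM final for 4 h. Lysates analysed by SDS-PAGE fluorescence scan and PARK7 immunoblot against control-transfected cells.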
# [2] = Drug penetration in human A549 cells at 5 uM incubated for 1 hrs by DAPI staining based confocal microscopic analysis; type: ADME, cell-based; settings: a549, 1 h
# How it was run: (§2)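 A549 cells incubated with probes at 5 μM final over a time course (1–24 h). For microscopy, cells on coverslips were fixed in 3.7% formaldehyde/PBS for 20 min, mounted with DAPI and imaged by confocal (63× oil). In parallel, cells were lysed for SDS-PAGE fluorescence scan and PARK7 immunoblot.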
# [3] = tested on: A549; test: Cellular protein labelling in human A549 cells assessed as unspecific 55-75 kDa band formation at 5 uM by SDS-PAGE based fluorescence scanning immunoblotting analysis; type: functional, cell-based
# How it was run: (§3)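 Probes applied to intact HEK293T or A549 cells at 5 μM final for 24 h, then lysed. Read-out by SDS-PAGE fluorescence scan and immunoblot against PARK7, looking at the ~25 kDa labelled band, PARK7 band shift and extra bands.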
# [4] = biological target: T1, Parkinson disease protein 7 (Homo sapiens) (UniProt Q99497); test: Binding affinity to PARK7 in human A549 cells assessed as band shift at 5 uM incubated for 4 hrs by SDS-PAGE based fluorescence scanning immunoblotting analysis relative to control; type: cell-based; how it was run: as §2
# T1 sequence (whole entry): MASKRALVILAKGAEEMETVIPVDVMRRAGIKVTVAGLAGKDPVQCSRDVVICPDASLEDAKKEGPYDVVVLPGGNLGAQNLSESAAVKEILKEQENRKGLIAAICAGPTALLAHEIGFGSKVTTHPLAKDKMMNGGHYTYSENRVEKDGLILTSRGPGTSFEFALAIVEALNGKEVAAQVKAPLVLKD
# [5] = biological target: T1, Parkinson disease protein 7 (Homo sapiens); test: Binding affinity to PARK7 in human A549 cells assessed as band shift at 5 uM incubated for 24 hrs by SDS-PAGE based fluorescence scanning immunoblotting analysis; type: cell-based; how it was run: as §3
# [6] = biological target: T1, Parkinson disease protein 7 (Homo sapiens); test: Binding affinity to PARK7 in human A549 cells upto 10 uM incubated for 4 hrs by SDS-PAGE based fluorescence scanning immunoblotting analysis; type: cell-based
# How it was run: (§4)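 HEK293T or A549 cells given the Bodipy probe at 0–10 μM for 4 h, then lysed. Lysates run on 12% Bis-Tris SDS-PAGE and fluorescence-scanned. Immunoblot for PARK7 with β-actin as loading control.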
# [7] = tested on: HEK-293T; test: Cellular protein labelling in HEK293T cells transfected with PARK7 siRNA assessed as PARK7 specific band formation at 5 uM incubated for 4 hrs by SDS-PAGE based fluorescence scanning immunoblotting analysis; type: functional, cell-based; settings: Homo sapiens; how it was run: as §1
# [8] = biological target: T1, Parkinson disease protein 7 (Homo sapiens); test: Binding affinity to recombinant human PARK7 incubated for 1 hrs by coomassie staining based SDS-PAGE fluorescence scanning analysis; settings: dose 0.1-10 µM
# [9] = tested on: A549 (Homo sapiens); test: Cellular protein labelling in A549 cells assessed as unspecific 55-75 kDa band formation at 5 uM by SDS-PAGE based fluorescence scanning immunoblotting analysis
# [10] = biological target: T1, Parkinson disease protein 7 (Homo sapiens); test: Binding affinity to recombinant human PARK7 at 2 uM incubated for 1 hrs by coomassie staining based SDS-PAGE fluorescence scanning analysis relative to control
# [11] = tested on: A549; test: Cellular protein labelling in human A549 cells transfected with PARK7 siRNA assessed as PARK7 specific band formation at 5 uM incubated for 4 hrs by SDS-PAGE based fluorescence scanning immunoblotting analysis; type: functional, cell-based; how it was run: as §1
# [12] = tested on: HEK-293T; test: Cellular protein labelling in HEK293T cells transfected with PARK7 siRNA assessed as unspecific 55-75 kDa band formation at 5 uM incubated for 4 hrs by SDS-PAGE based fluorescence scanning immunoblotting analysis; type: functional, cell-based; settings: Homo sapiens; how it was run: as §1
# [13] = biological target: T1, Parkinson disease protein 7 (Homo sapiens); test: Binding affinity to PARK7 in A549 cells assessed as band shift at 5 uM incubated for 24 hrs by SDS-PAGE based fluorescence scanning immunoblotting analysis
# [14] = biological target: T1, Parkinson disease protein 7 (Homo sapiens); test: Binding affinity to PARK7 in HEK293T cells upto 10 uM incubated for 4 hrs by SDS-PAGE based fluorescence scanning immunoblotting analysis; type: cell-based; how it was run: as §4
smiles,measurement,setting,value
CC1=CC(C)=[N+]2C1=C(CCCCc1cn(-c3ccc(F)c(C(=O)N4CCc5nc(NC(=O)[C@@H]6CCN(C#N)C6)sc5C4)c3)nn1)c1c(C)cc(C)n1[B-]2(F)F,Activity,[1],Active
same,Drug uptake,[2],Active
same,Activity,[3],Active
same,Activity,[4],100%
same,Activity,[5],Active
same,Activity,[6],Active
same,Activity,[7],inactive
same,Activity,[8],Dose-Dependent Effect
same,Activity,[9],Active
same,Activity,[10],100%
same,Activity,[11],inactive
same,Activity,[12],Active
same,Activity,[13],Active
same,Activity,[14],Active

# From ChEMBL document CHEMBL5506034, “Development of Inhibitors, Probes, and PROTAC Provides a Complete Toolbox to Study PARK7 in the Living Cell” (J Med Chem, 2024)
